These results are taken from ChEMBL document CHEMBL1151925, “Design and synthesis of enediyne-peptide conjugates and their inhibiting activity against chymotrypsin” (Bioorg Med Chem, 2009).

For orientation: Ki means the equilibrium dissociation constant of an inhibitor or competing ligand from its target. Lower therefore signals tighter binding.

Active and inactive are the calls of the source. The rule behind the calls is not given here.

The nature of assay [1]: Inhibition of alpha-chymotrypsin assessed as decrease in proteolysis of BSA at 1 mg/ml after 60 mins by SDS-PAGE. The gist of the method:
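Chymotrypsin digestion of BSA (1 mg/ml stock) in 0.01 M phosphate buffer at 38 °C, with free enzyme or enzyme preincubated with inhibitor. Digestion fragments resolved by SDS–PAGE with Coomassie Brilliant Blue staining. Loss of the intact BSA band and appearance of hydrolysed fragments were scored.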

Assay [2] in a line: Inhibition of alpha-chymotrypsin assessed as decrease in proteolysis of BSA at 5.9 uM to 35 uM by Lowry method. The gist of the method: (§1)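 BSA (1 mg/ml stock) in 0.01 M phosphate buffer digested with chymotrypsin (1 mg/ml solution) at 38 °C for a set time, free enzyme or enzyme preincubated with inhibitor at three concentrations. Undigested BSA precipitated with 4% trichloroacetic acid and removed by centrifugation. Hydrolysed products in the supernatant quantified by Lowry method and compared with the uninhibited control.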

Assay [3] can be described thus: Inhibition of alpha-chymotrypsin by Lineweaver-Burke plot analysis. The gist of the method: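 Chymotrypsin kinetics followed by UV-vis using N-benzoyl tyrosine ethyl ester substrate at 169–340 µM in 80 mM Tris HCl, pH 7.8, with CaCl2. Inhibitor varied across several concentrations. Reciprocal initial rate plotted against reciprocal substrate concentration (Lineweaver–Burk) to assign inhibition type and derive Ki.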

Assay [4] can be described thus: Inhibition of alpha-chymotrypsin assessed as decrease in proteolysis of BSA at 93 uM to 372 uM by Lowry method. A digest of the protocol: as §1
Assay [5] is described as follows: Inhibition of alpha-chymotrypsin assessed as decrease in proteolysis of BSA at 8.5 uM to 34 uM by Lowry method. A digest of the protocol:
as §1

The nature of assay [6]: Inhibition of alpha-chymotrypsin assessed as decrease in proteolysis of BSA at 80 uM to 320 uM by Lowry method. The gist of the method: as §1
The nature of assay [7]: Inhibition of alpha-chymotrypsin assessed as decrease in proteolysis of BSA at 4.6 uM to 7.7 uM by Lowry method. A digest of the protocol:
as §1

A short description of assay [8]: Inhibition of alpha-chymotrypsin assessed as decrease in proteolysis of BSA at 10.23 uM to 40.9 uM by Lowry method. The gist of the method:
as §1

Regarding `CC(C)(C)OC(=O)N[C@@H](Cc1ccccc1)C(=O)OCC(=O)N1CC#Cc2ccccc2C#CCC1`, the outcome in assay [1] and in assay [2] was Active. In assay [3], this compound gave a Ki of 30 µM.

In the case of `CC(C)(C)OC(=O)N[C@@H](Cc1ccccc1)C(=O)OCC(=O)N1CCCCC1`, the outcome in assay [1] and in assay [4] was inactive.

For the compound `C[C@H](NC(=O)OC(C)(C)C)C(=O)N[C@@H](Cc1ccccc1)C(=O)NCCC#Cc1ccccc1C#CC=O`, the outcome in assay [5] and in assay [1] was Active. The same compound came in with a Ki in assay [3] of 12 µM.

Take `CC(C)(C)OC(=O)N[C@@H](Cc1ccccc1)C(=O)N1CCc2ccccc2C1`: the result in assay [1] and in assay [6] was inactive.

Turning to `CC(C)(C)OC(=O)N[C@@H](Cc1ccccc1)C(=O)N1CC#Cc2ccccc2C#CCC1`, the outcome in assay [1] and in assay [7] was Active. The same compound yielded an inhibition constant Ki in assay [3] of 3 µM.

As to `CC(C)(C)OC(=O)N[C@@H](Cc1ccccc1)C(=O)OCC(=O)N1CC#C/C=C\C#CCC1`, the result in assay [1] and in assay [8] was Active.
